The experiment has as its system PepTSt. The experiment is described as follows: Kinetics of proton-driven glycylsarcosine uptake in PepTSt proteoliposomes. As to conditions: proton-driven proteoliposome uptake, pH 6.5. The class given is biochemical, Streptococcus thermophilus. The gist of the method:
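PepTSt proteoliposomes (1:40 protein:lipid, extruded 400 nm) loaded with 20 mM KPi pH 6.50, 100 mM K acetate, 2 mM MgSO4. Diluted 1:50 into 20 mM NaPIPES […], 2 mM MgSO4, 10 μM valinomycin, giving an inside-negative potential that drives H+/peptide uptake. 3H peptide added at varying concentrations, 25°C. Quenched with ice-cold LiCl, filtered, counted, and converted to molar amounts via standard curves.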

glycylsarcosine: the “maximal rate of uptake, Vmax” value was 631 nmol min^−1 mg^−1 PepTSt.

Values taken from paper PMC3419923 (The EMBO Journal, 2012).
